Measured values from different studies.
Each line is one published result; the experiments were not run side by side.
Cell line: A549
Read-out: cell growth or viability

With `COc1ccc2/c(=N/c3ccccc3NC(=O)[C@@H](N)C(C)(C)C)cc(-c3ccc4c(c3)OCCO4)oc2c1` the inhibition was 6.77% (CCK-8; 1 µM).
With `O=C(Nc1ccc(Cl)cc1)Nc1ccc(-c2cn(Cc3ccc(Br)cc3)nn2)cc1` the viability was 78.8% (CCK-8; 50 µM, 72 h).
With `COc1ccc(NC(=O)Nc2cccc(-c3cn(Cc4ccccc4C)nn3)c2)cc1` the viability was 137% (CCK-8; 20 µM, 72 h).
`COCCC(=O)Nc1ccccc1/N=c1\cc(-c2ccc3nc(N)oc3c2)oc2ccccc12` has an inhibition of -0.65% (CCK-8; 1 µM).
`COc1ccc(NC(=O)Nc2cccc(-c3cn(Cc4ccc(Br)cc4)nn3)c2)cc1` has a viability of 152% (CCK-8; 20 µM, 72 h).
The viability of `O=C(NCc1cn(Cc2cccc(Cl)c2)nn1)Nc1ccc(Cl)cc1` is reported as 76.7% (CCK-8; 20 µM, 72 h).
The inhibition of `O=C(Nc1ccccc1/N=c1\cc(-c2ccc3c(c2)OCCO3)oc2cc(F)ccc12)N1CCOCC1` is reported as -4.17% (CCK-8; 1 µM).
With `CCCCCCCCCCCCCCCCCCOc1cccc(CC(=O)OCC[N+]2(C)CCOCC2)c1` the inhibition was 7.62% (SRB; 10 µM).
`CCCCn1cnc2ccc(-c3ccc(NC(=O)CCC)nc3)cc2c1=O` has an IC50 of 3190 nM (CCK-8; 72 h).
`Cc1cc(=O)oc2cc(OCCCCSC#N)ccc12` has a GI50 of 5 µM (SRB).
The viability of `COc1ccc(NC(=O)Nc2cccc(-c3cn(Cc4cccc(Cl)c4)nn3)c2)cc1` is reported as 141% (CCK-8; 20 µM, 72 h).
The IC50 of `CCCCn1cnc2ccc(-c3ccc(NC(=O)Nc4ccc(OC(F)(F)F)cc4)nc3)cc2c1=O` is reported as greater than 10000 nM (CCK-8; 72 h).
With `COc1ccc(NC(=O)NCc2cn(Cc3ccccc3C)nn2)cc1` the viability was 65.6% (CCK-8; 20 µM, 72 h).
`NCCC(=O)Nc1ccccc1/N=c1\cc(-c2ccc3oc(N)nc3c2)oc2ccccc12` gave an inhibition of 14.5% (CCK-8; 1 µM).
`CCCCCCCCCCCCCCCCCCOc1ccc(CC(=O)OCC[N+]2(C)CCCCC2)cc1` gave an inhibition of 11.1% (SRB; 10 µM).
`O=C(Nc1ccc(Cl)cc1)Nc1cccc(-c2cn(Cc3cccc(Br)c3)nn2)c1` gave a viability of 123% (CCK-8; 20 µM, 72 h).
`O=C(Nc1ccc(-c2cn(Cc3ccc(Cl)cc3)nn2)cc1)Nc1ccccc1Br` gave a viability of 102% (CCK-8; 20 µM, 72 h).
With `CCCC(=O)Nc1ccc(-c2ccc3ncn(Cc4ccccc4)c(=O)c3c2)cn1` the IC50 was greater than 10000 nM (CCK-8; 72 h).
For `CCNc1nc2ccc(-c3c/c(=N\c4ccccc4NC(=O)CCN)c4ccccc4o3)cc2o1`, the inhibition was 14.1% (CCK-8; 1 µM).
The viability of `COc1ccc(NC(=O)Nc2cccc(-c3cn(Cc4ccc(Cl)cc4)nn3)c2)cc1` is reported as 147% (CCK-8; 20 µM, 72 h).
`CCCCNC(=O)Nc1ccc(-c2ccc3ncn(CCCC)c(=O)c3c2)cn1` has an IC50 of 1390 nM (CCK-8; 72 h).
The inhibition of `NCCC(=O)Nc1ccccc1/N=c1\cc(-c2ccc3c(c2)OCO3)oc2ccccc12` is reported as 3.27% (CCK-8; 1 µM).
`CCCn1cnc2ccc(-c3ccc(N4CCCC4=O)nc3)cc2c1=O` gave an IC50 of greater than 10000 nM (CCK-8; 72 h).
For `O=C(NCc1cn(Cc2ccc(Br)cc2)nn1)Nc1ccc(Cl)cc1`, the viability was 97% (CCK-8; 50 µM, 72 h).
With `CCCCC(=O)Nc1ccc(-c2ccc3ncn(CC)c(=O)c3c2)cn1` the IC50 was 920 nM (CCK-8; 72 h).
With `O=C(NCc1cn(Cc2ccc(Cl)cc2)nn1)Nc1ccccc1Br` the viability was 86.4% (CCK-8; 20 µM, 72 h).
`CCCCC(=O)Nc1ccc(-c2ccc3ncn(CCC)c(=O)c3c2)cc1F` gave an IC50 of greater than 10000 nM (CCK-8; 72 h).
With `O=C(Nc1cccc(-c2cn(Cc3ccc(Cl)cc3)nn2)c1)Nc1ccccc1Br` the viability was 149% (CCK-8; 50 µM, 72 h).
`CCCCCCCCCCCCCCCCCCOc1ccccc1CC(=O)OCC[N+]1(C)CCCC1` gave an inhibition of 77% (SRB; 10 µM).
`CCCCC(=O)Nc1cc(F)c(-c2ccc3ncn(CCC)c(=O)c3c2)cn1` gave an IC50 of 1580 nM (CCK-8; 72 h).
`NCC(=O)Nc1ccccc1/N=c1\cc(-c2ccc3c(c2)OCO3)oc2c(N)cccc12` has an inhibition of -3.51% (CCK-8; 1 µM).
`COc1ccc(NC(=O)Nc2ccc(-c3cn(Cc4ccc(C)cc4)nn3)cc2)cc1` gave a viability of 76.2% (CCK-8; 50 µM, 72 h).
For `CCCCCCCCCCCCCCCCCCOc1ccc(CC(=O)OCC[N+](CC)(CC)CC)cc1`, the inhibition was 21.2% (SRB; 10 µM).
With `COc1cccc(NC(=O)Nc2nc3cc(-c4ccc5ncn(CCC6CCCCC6)c(=O)c5c4)ccc3s2)c1` the IC50 was 1270 nM (MTT; 72 h).
The EC50 of `CCOc1ccc(-c2cc(C(=O)O)c(-c3ccc(Cl)cc3)o2)cc1` is reported as 75 µM (MTT; 48 h).
`O=C(Nc1ccc(Cl)cc1)Nc1cccc(-c2cn(Cc3cccc(Cl)c3)nn2)c1` has a viability of 166% (CCK-8; 50 µM, 72 h).
`NCCC(=O)Nc1ccccc1/N=c1\cc(-c2ccc3nc(N)oc3c2)oc2ccc(F)cc12` gave an inhibition of 42.4% (CCK-8; 1 µM).
With `CCCCCCCCCCCCCCCCCCOc1ccccc1CC(=O)OCC[N+](CC)(CC)CC` the inhibition was 70.7% (SRB; 10 µM).
The IC50 of `COc1cccc(NC(=O)Nc2nc3cc(-c4ccc5ncn(Cc6ccccc6)c(=O)c5c4)ccc3s2)c1` is reported as 3390 nM (MTT; 72 h).
